How the values were obtained:
L1210 [1] = experiment: Concentration required to reduce 50% growth of L1210 cells in 48 hr; type: functional, cell-based, Mus musculus
Outline: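 Murine leukemia L1210 cells grown in vitro with the derivatives, which were dissolved in water. Growth was scored after 48 h against untreated controls. IC50 is the concentration that cuts cell multiplication by 50%. Values are the mean of two or three determinations, or four independent experiments where a standard deviation is given.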

Nucleic Acid [2] = experiment: DNA affinity constant to poly[d(A-T)]; type: nucleic-acid assay; settings: Bos taurus
Outline: (§1)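 Ethidium bromide displacement at 25 °C in 0.01 M cacodylate pH 7.0 with 10 mM NaCl, using 1.26 μM EB and 1 μM polynucleotide (poly[d(A-T)] or poly[d(G-C)]). Bound-EB fluorescence was read across varying drug concentrations. The concentration displacing 50% of EB came from nonlinear-regression fitting, and Kapp was derived from it by the Baguley method.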

Nucleic Acid [3] = experiment: DNA affinity constant to poly[d(G-C)]; type: nucleic-acid assay; settings: Bos taurus; outline: as §1
L1210 [4] = experiment: Concentration required to reduce 50% growth of L1210 cells in 48h; b=No inhibition at 7.5 uM; type: functional, cell-based, Mus musculus
Outline: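 Murine leukaemia L1210 cells grown in vitro, with the metalloporphyrin derivatives dissolved in water. Growth was measured after 48 h against untreated controls. IC50 is the concentration that cuts the rate of cell multiplication by 50%. Values are the mean of two or three determinations, or of four independent experiments where a deviation is given.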

[5] = tested as the Zn salt or complex

Question: How did the IC50 (L1210 [1]; l1210) turn out when BLEOMYCIN was run?
Answer: The IC50 was 1700 nM.

Question: With `CC(=O)[O-].CC(=O)[O-].CC(=O)[O-].CC(=O)[O-].COc1ccc2[nH]c3c(C)c4cc[n+](CCCCC(=O)Nc5ccc(-c6c7nc(c(-c8cc[n+](C)cc8)c8ccc([nH]8)c(-c8cc[n+](C)cc8)c8nc(c(-c9cc[n+](C)cc9)c9ccc6[nH]9)C=C8)C=C7)cc5)cc4c(C)c3c2c1.[Zn]` as the compound, how does the K app (Nucleic Acid [2]; [5]) read?
Answer: The K app was 2e+09 M⁻¹.

Question: And the K app (Nucleic Acid [3]; [5])?
Answer: Its K app is 1.9e+08 M⁻¹.

Question: And the IC50 (L1210 [4])?
Answer: The IC50 was “No growth inhibition”.

Question: `COc1ccc2[nH]c3c(C)c4cc[n+](CCCCC(=O)O)cc4c(C)c3c2c1` was tested. Which K app (Nucleic Acid [2]) did it give?
Answer: Its K app is 2.5e+06 M⁻¹.

Question: And the K app (Nucleic Acid [3])?
Answer: Its K app is 4.9e+06 M⁻¹.

Question: And the IC50 (L1210 [1]; Mus musculus, L1210, 48 h)?
Answer: Its IC50 is > 23000 nM.

Source: ChEMBL document CHEMBL1125641, “Syntheses and in vitro evaluation of water-soluble "cationic metalloporphyrin-ellipticine" molecules having a high affinity for DNA” (J Med Chem, 1991)
